# Screening data: PubChem, several laboratories
# TDP2 absorb: human TDP2 enzyme inhibitors, primary screen, biochemical, epi absorbance, recombinant enzyme | Tyrosyl-DNA phosphodiesterase 2 (Homo sapiens), O95551 | T5PNP hydrolysis, p-nitrophenol absorbance 415 nm | inhibition, % at 12.8 µM | actives 0.34% (n = 370,000);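 active = inhibition above the mean of all tested compounds plus 3 SD, set per campaign, cut at about 25% in these data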;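 also: 0% = DMSO with enzyme and 100% = buffer with substrate but no TDP2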
# Target sequence (O95551 whole entry, looked up): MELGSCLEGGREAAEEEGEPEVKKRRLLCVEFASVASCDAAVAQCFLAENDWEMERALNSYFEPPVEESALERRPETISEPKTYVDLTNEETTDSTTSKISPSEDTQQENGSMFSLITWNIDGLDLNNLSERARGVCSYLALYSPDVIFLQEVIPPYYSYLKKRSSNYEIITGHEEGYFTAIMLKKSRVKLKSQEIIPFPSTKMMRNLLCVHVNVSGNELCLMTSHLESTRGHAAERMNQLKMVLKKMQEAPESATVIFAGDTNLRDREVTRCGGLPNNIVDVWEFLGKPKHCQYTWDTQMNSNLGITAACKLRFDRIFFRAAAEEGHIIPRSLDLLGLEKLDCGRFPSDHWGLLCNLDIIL
#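 Material: recombinant human TDP2; quantity: TDP2 enzyme at 120 nM final; medium: Tris-HCl pH 7.5 with MgCl2; compound: single concentration, 12.8 µM nominal, with 1% DMSO; incubation: 2 h enzyme incubation at 37 °C; signal: epi absorbance; measure: percent inhibition; benchmarks: high control without enzyme, low control DMSO plus TDP2; repeats: singlicate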
# Casp6 inh: human caspase-6 inhibitors, primary screen, biochemical, VEID-R110 fluorescence, single point, set 2. P55212. purified caspase-6, Z-VEID-R110 cleavage fluorescence. inhibition, % at 12.5 µM. actives 0.53% (n = 350,000). AID 686996, 2013;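 active = mean inhibition across replicates at least about 35%, with every replicate also reaching that limit, limit read from the data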;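 also: 0% = median of neutral control wells and 100% = no fluorescence left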
# Target sequence (P55212 24-179 limits assumed): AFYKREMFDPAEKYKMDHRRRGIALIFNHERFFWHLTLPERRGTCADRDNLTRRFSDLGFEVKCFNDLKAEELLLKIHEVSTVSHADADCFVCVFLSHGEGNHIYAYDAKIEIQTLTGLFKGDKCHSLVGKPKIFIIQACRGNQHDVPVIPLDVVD
# Target sequence (P55212 194-293 limits assumed): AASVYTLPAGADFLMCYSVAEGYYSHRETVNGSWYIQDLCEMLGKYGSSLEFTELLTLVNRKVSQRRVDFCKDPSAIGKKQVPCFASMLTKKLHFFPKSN
# LEDGF integ inh: blockers of LEDGF/p75-dependent integrase strand transfer – biochemical, TR-FRET, high throughput, primary screen. TR-FRET IN-LEDGF/p75 DNA integration, Eu/Cy5. actives 0.64% (n = 370,000). HIV-1 integrase (with human LEDGF/p75). AID 743269, 2014. inhibition, % at 3.7 µM;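 active = inhibition above the screen-wide mean plus 3 SD, cut at about 13% in these data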;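 also: signal is the Cy5 over europium emission ratio at 671 and 618 nm; 0% = plate median of compound wells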
# NSD2 HMT inh: NSD2 histone methyltransferase inhibitors, primary screen, biochemical, AlphaScreen, single concentration, set 2 | AID 743445, 2014 | inhibition, % at 12.5 µM | Histone-lysine N-methyltransferase NSD2 (Homo sapiens), O96028 | NSD2 peptide methylation, 120 min | actives 0.54% (n = 310,000); in the data active = inhibition above about 50%
# UHRF1 MBD2 ctr: UHRF1 methylated DNA binding inhibitors, primary screen, counter-screen for MBD2 inhibitor project, biochemical, TR-FRET, human UHRF1, single concentration | E3 ubiquitin-protein ligase UHRF1 (Homo sapiens), Q96T88 | UHRF1 binding to methylated oligo | inhibition, % at 4.4 µM | actives 0.75% (n = 370,000); in the data active = inhibition above about 21%;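 also: UHRF1 SRA domain binding a hemimethylated CpG hairpin DNA probe; 0% = median of test compound wells and 100% = reference inhibitor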
# MBD2 DNA inh: inhibitors of MBD2 binding to methylated DNA, primary screen, biochemical, TR-FRET, DNA-binding domain, human; MBD2 binding to methylated oligonucleotide; actives 0.31% (n = 370,000); AID 686964, 2013; inhibition, % at 4.4 µM; Methyl-CpG-binding domain protein 2 (Homo sapiens), Q9UBB5; in the data active = inhibition above about 13%
# Alpha artifact: AlphaScreen signal interference with preloaded methylated product, dose response, artefact control for NSD2 inhibitor project, biochemical, cherry-picked samples; shares compounds with NSD2 HMT inh; AID 1053174, 2014; actives 9.4% (n = 1,500); AC35, µM (doses to about 10 µM), without a hit: at the top dose activity change, negative = signal loss; AlphaScreen artifact counterscreen, preloaded methylated H4 peptide; call rule not given here
# Active calls of the source: *; . = not tested or not shown; ! = not confirmed by another sample. Compounds with a hit are over-represented: about 1.8% of the library has one in this group of screens.
SMILES,TDP2 absorb,Casp6 inh,LEDGF integ inh,NSD2 HMT inh,UHRF1 MBD2 ctr,MBD2 DNA inh,Alpha artifact
CCOC(=O)c1ccc(N=c2scc(C)n2CC)cc1,0,-1,-1,51*,2,0,-12%
COc1ccc(C2CC(=O)c3c(C)nc(N4CCN(c5ccccc5)CC4)nc3C2)cc1 (stereo not drawn),8,.,0,53*,-2,-5,-6%
O=C(c1ccccc1OCc1ccccc1Br)N1CCN(c2ncccn2)CC1,0,.,1,99*,-2,4,-5%
O=C(c1cnccn1)N1CC(=O)N2[C@H](C1)[C@H](c1ccc(C#CCc3ccccc3)cc1)[C@@H]2CO,.,0,.,.,.,.,.
O=C(CSc1nnc2ccccn12)NNC(=O)c1ccc([N+](=O)[O-])cc1,10,-1,-1,86*,0,0,-4%
COCCNC(=O)Cc1c(C)c2c(cc(C)c3c(C)coc32)oc1=O,-14,0,5,51*,2,6,3%
Cc1cccc(-c2nnc(SCC(=O)c3ccc(F)cc3)n2C)c1,0,.,1,-3,-4,-6,.
N#C[C@H]1[C@H](c2ccc(C#CC3CCCC3)cc2)[C@@H](CO)N1C(=O)c1cccc(F)c1,.,1,.,.,.,.,.
COc1ccc(C#Cc2cccc(-c3nc(C(=O)N4CCN(C)CC4)cc4c3[C@@H](CCO)N(S(=O)C(C)(C)C)C4)c2)cc1OC (stereo partly drawn),.,4,.,.,.,.,.
O=C(C[C@H]1CC[C@H](NS(=O)(=O)c2ccccc2)[C@@H](CO)O1)N1CCN(c2ccccc2)CC1,.,1,.,.,.,.,.
Cc1noc(C)c1NC(=O)N(C)C[C@H]1Oc2ccc(NC(=O)Nc3ccccc3)cc2CC(=O)N([C@@H](C)CO)C[C@H]1C,.,-2,.,.,.,.,.
CCCCCCCCn1cnc2c(N)c(C)c(C)cc21,-18,8,-1,76*,0,-5,-5%
COc1ccc(Cl)cc1NC(=O)CN1CCN(S(=O)(=O)c2ccc(F)cc2)CC1,-11,3,-4,-2,4,5,.
COc1ccc(C(C(=O)NC(C)(C)C)N(C(=O)CCC(=O)Nc2cc(C)on2)c2ccccc2F)cc1 (stereo not drawn),3,7,2,77*,0,-4,0%
COc1cc(NC(=O)CCc2nnc3ccc(N4CCCCC4)nn23)cc(OC)c1OC,5,-1,1,0,-2,0,.
O=C(OCc1ccc(Cl)c(Cl)c1)c1cccnc1Cl,7,-7,5,107*,-1,-2,-6%
COc1ccc2c3c([nH]c2c1)[C@H](CO)N(C(=O)NC(C)C)CC31CCN(C(=O)NC(C)C)CC1,.,1,.,.,.,.,.
CCOC(=O)c1c(C)oc2c1c(C=NCCC(=O)O)c(O)c1ccccc12,-3,31,1,164*,1,-1,0%
O=C(NCc1ccco1)Nc1cccc([N+](=O)[O-])c1,-2,.,1,52*,-1,-7,-1%
C[C@@H]1CN([C@@H](C)CO)C(=O)c2cc(NC(=O)C3CC3)ccc2O[C@H]1CN(C)C(=O)NC1CCCCC1,.,-1,.,.,.,.,.
O=C(NC[C@@H]1N[C@@H](CO)[C@H]1c1ccc(-c2ccccc2F)cc1)c1ccccc1,.,0,.,.,.,.,.
CCOC(=O)c1cccc(P(C)(C)=O)c1,-3,2,2,79*,5,-1,2%
NS(=O)(=O)c1ccc(-c2ccc(C=NC3CCS(=O)(=O)C3)o2)cc1 (stereo not drawn),1,.,-1,7,-4,-4,.
O=C(CN1CCN(S(=O)(=O)c2ccc(Br)cc2)CC1)c1ccc(O)c(O)c1,1,55*,42*,80*,1,-4,-13%
COc1cc2c(C#N)c(N3CCCC3)nc(N)c2c(N)n1,11,96*!,-1,68*,-17,-11,-2%
SMILES,TDP2 absorb,Casp6 inh,LEDGF integ inh,NSD2 HMT inh,UHRF1 MBD2 ctr,MBD2 DNA inh,Alpha artifact
CN(C)C(=O)c1cccc(-c2ccc([C@@H]3[C@H](CO)N4C(=O)CN(C(=O)C5CC5)C[C@@H]34)cc2)c1,.,2,.,.,.,.,.
C[C@H](CO)N1C[C@H](C)[C@H](CN(C)C(=O)Nc2ccc(C(F)(F)F)cc2)Oc2ccc(NS(=O)(=O)c3ccc(F)cc3)cc2C1=O,.,-1,.,.,.,.,.
Cc1ccc2ncccc2c1[N+](=O)[O-],11,1,3,-7,-5,-3,.
COc1ccc2c3c(n(C)c2c1)[C@@H](CO)N(C(=O)CN1CCOCC1)CC31CN(C(C)=O)C1,.,1,.,.,.,.,.
CC(=O)Nc1cc(-c2ccc(N3CCN(C)CC3)cc2)cn2c(-c3ccccc3)cnc12,-4,-41,1,22,-4,-1,.
CC1=C/C(=C(\c2cc(C)c(O)c(Br)c2)c2ccccc2S(=O)(=O)O)C=C(Br)C1=O,5,8,-11,50*,-1,-13,7.8µM*
Cn1c(=O)c2c(-c3ccccc3)n(Cc3cccnc3)cc2n(C)c1=O,-3,.,0,53*,1,-5,-4%
O=C(c1cccnc1)N1CC2(C1)[C@@H](c1ccccc1)[C@@H](CO)N2C(=O)c1cccnc1,.,0,.,.,.,.,.
CCCC(C(=O)NCC1CCCO1)N(C(=O)CNS(=O)(=O)c1ccccc1)c1ccc(F)cc1 (stereo not drawn),10,0,-3,-5,-2,0,.
CO[C@@H](CN(C)S(=O)(=O)c1ccc(C)cc1)[C@@H](C)CN(C(=O)Nc1ccccc1F)[C@@H](C)CO,.,-1,.,.,.,.,.
Cn1cc(S(=O)(=O)NCCc2ccccc2)c(=O)n(C)c1=O,14,3,-1,-1,1,3,.
CCN(CC)CCNc1ncnc2c1sc1nc(N3CCCC3)c3c(c12)CC(C)(C)OC3,-16,1,3,80*,23*,7,-15%
COc1cnc(-c2ccccn2)nc1Oc1cccc(C(F)(F)F)c1,-2,0,2,55*,4,-2,-9%
CCCc1cc(Nc2ccccc2C)n2ncnc2n1,10,0,-1,57*,0,3,-1%
COc1ccc(CSc2nncn2N)cc1Br,1,.,4,-2,2,-5,.
COc1ccc2c3c([nH]c2c1)[C@H](CO)N(C(=O)C1CCOCC1)CC31CCN(Cc2nccs2)CC1,.,1,.,.,.,.,.
Nc1ccc2c(c1)OCCOCCOCCOCCOCCO2,-4,26,-5,64*,7,1,0%
